Bioassay records deposited in PubChem BioAssay by several laboratories.
UPR XBP1 act: adaptive UPR (XBP1) activation; CHO-XBP1 luciferase reporter, IRE1-XBP1 UPR activation, luminescence; percent of tunicamycin response, DMSO as zero; AID 463104; 330,000 compounds, 0.33% hits; activation, % at 20 µM;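 active = versus positive control, 20 µM dose yields 30% or more activation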
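assay system = CHO-XBP1 luciferase reporter cells | amount = 1000 cells/well | buffer or medium = F12 plus 10% FBS | compound dosing = single point, 20 µM final compound, 1% DMSO | incubation = 16-18 h cell attachment at 37 °C, then 6 h compound exposure | detection = Steady-Glo luminescence read | controls = tunicamycin 10 µg/mL and vehicle-only wells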
TLR4-MyD88 BLA: TLR4-MyD88 interaction inhibition in cells. O00206+Q99836. HeLa CL3-4 TLR4/MyD88 BLA complementation, FRET ratio. inhibition, % at 8.4 µM. 200,000 compounds, 0.18% hits; in the data active = inhibition above about 25%
CHOP UPR activ: activators of apoptotic arm of unfolded protein response (CHOP). 330,000 compounds, 0.34% hits. AID 449763. activation, % at 10 µM. CHO-CHOP luciferase reporter, UPR activation, luminescence; percent of tunicamycin response over DMSO baseline;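 active = at 10 µM dose, activation of 40% or more, normalized to positive control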
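measured by = luciferase luminescence | assay system = CHO-CHOP cells, stable luciferase reporter of PERK-eIF2a-CHOP signalling | amount = 500 reporter cells seeded per well | timing = 6 h compound exposure at 37 °C after overnight seeding | controls = positive tunicamycin 10 µg/mL, negative DMSO alone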
TLR9-MyD88 block: inhibitors of human TLR9-MyD88 binding; Q9NR96+Q99836; inhibition, % at 4.98 µM; 340,000 compounds, 0.21% hits; CHO BLA complementation TLR9-MyD88, CCF4 FRET ratio;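 active = inhibition above the mean over all tested compounds plus 3 SD, cut at about 21% in these data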
NOD2-RIPK2 inh: inhibitors of human NOD2-RIPK2 interaction; O43353; 360,000 compounds, 0.38% hits; CHO BLA complementation NOD2-RIPK2, CCF4 ratio; inhibition, % at 4.98 µM; AID 624267; in the data active = inhibition above about 21%
Target sequence (O43353 whole entry, looked up): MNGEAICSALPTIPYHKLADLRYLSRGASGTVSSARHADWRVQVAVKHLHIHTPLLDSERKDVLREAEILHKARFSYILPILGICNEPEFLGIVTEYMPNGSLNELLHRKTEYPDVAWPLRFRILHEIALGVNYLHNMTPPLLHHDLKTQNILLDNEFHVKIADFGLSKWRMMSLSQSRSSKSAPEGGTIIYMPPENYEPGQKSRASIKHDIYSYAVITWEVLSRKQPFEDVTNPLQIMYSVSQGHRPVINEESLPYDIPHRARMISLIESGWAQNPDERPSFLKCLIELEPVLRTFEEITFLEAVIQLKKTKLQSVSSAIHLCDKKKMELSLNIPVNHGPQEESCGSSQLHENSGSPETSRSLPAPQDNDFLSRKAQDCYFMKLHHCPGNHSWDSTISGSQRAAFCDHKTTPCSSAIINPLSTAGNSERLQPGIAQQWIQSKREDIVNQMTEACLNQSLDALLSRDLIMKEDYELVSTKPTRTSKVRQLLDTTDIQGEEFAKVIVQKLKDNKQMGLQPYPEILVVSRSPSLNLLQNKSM
CHOP inhibitor: blocks CHOP induction under ER stress; CHO-K1 CHOP-promoter luciferase, tunicamycin-induced, 15-18 h; inhibition, % at 10 µM; 220,000 compounds, 3.8% hits;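 active = compounds that reduced the stress-induced luciferase reporter signal by more than about 70% of percent inhibition, limit read from the data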
A number is an active result; 0 = inactive; - = no result given; ! = a repeat was not active. This is one part of a sample in which hits are shown more often than they occur.

SMILES	UPR XBP1 act	TLR4-MyD88 BLA	CHOP UPR activ	TLR9-MyD88 block	NOD2-RIPK2 inh	CHOP inhibitor
Cc1ccc(/C=N/N2CCN(Cc3ccccc3)CC2)o1	0	0	0	0	0	0
CSc1ccccc1NC(=O)c1cc(CC(C)C)on1	0	0	0	0	0	75
CCOC(=O)c1ccc(Nc2nc(-c3cccnc3)nc3ccccc23)cc1	0	0	0	0	0	93
Cc1nc(-c2cccc(NS(=O)(=O)c3ccccc3)c2)cs1	0	0	0	0	0	0
Cc1ccc(-c2nn(-c3ccccc3)cc2CO)cc1	0	-	0	0	0	-
O=C(Nc1ccc(Cl)cc1)OCc1cn(-c2ccc(Cl)cc2)nn1	0	0	0	0	0	73
C(=N\N1CCN(C2c3ccccc3-c3ccccc32)CC1)/c1ccncc1	0	0	0	0	0	83.4
Cc1cccc(NC(=O)c2ccccc2O)c1C	0	0	0	0	0	0
Cc1cc(Br)c(OCc2ccc(C(=O)N/N=C3\CC(=O)CC(C)(C)C3)cc2)c(Br)c1	0	0	0	0	0	90.5
Cc1ccccc1NC(=O)CN1C(=O)NC2(CCc3ccccc32)C1=O (centres undefined)	0	-	0	0	0	-
Clc1ccc2nc(-c3ccc(Br)s3)cn2c1	0	0	0	0	0	75
N=C(N)SCc1cn(-c2ccccc2)nc1-c1ccc(Br)cc1	-	0	-	0	0	106
Cn1cc(/C=N/n2cnc3sc4c(c3c2=O)CCCC4)c2ccccc21	0	0	0	0	0	0
O=C(NCc1ccncc1)C1CCN(S(=O)(=O)c2ccc(Cl)c(C(F)(F)F)c2)CC1	0	-	0	0	0	-
COc1ccc(CC(=O)OCc2cc3cccc(C)c3[nH]c2=O)cc1	0	0	0	0	0	0
Cc1ccc2c(c1)Oc1ccc(NC(=O)CCl)cc1C(=O)N2	0	0	0	0	0	107
COc1ccc(Cc2c(-c3ccccc3)nc3c(C)cc(Br)cn23)c(C)c1	-	-	-	-	0	-
CNC(=O)c1sc(N2N=C3/C(=C\c4ccccc4)CCCC3C2c2ccccc2)nc1C (centres undefined)	-	-	-	0	0	-
Cc1ccc(C)c(NS(=O)(=O)c2ccc(NC(=O)CSc3ccc(Cl)cc3)cc2)c1	0	0	0	0	0	94
O=c1cc(NCc2ccc3c(c2)OCO3)[nH]c(=O)n1-c1ccc(Cl)cc1	0	0	0	0	0	0
CCC(=O)OCCNc1cc(SCCC(=O)OC)c2nonc2c1[N+](=O)[O-]	0	0	0	0	0	0
O=C(Nc1cccc(Cl)c1Cl)C1CC(=O)N(c2ccc(Br)cc2)C1 (centres undefined)	0	0	0	0	0	78
CCOc1ccc(N2C(=O)C3C4C=CC([C@H]5CC45)[C@@H]3C2=O)cc1 (some centres undefined)	0	-	0	0	0	-
Cc1ccc(S(=O)(=O)N2CCSCCSCCSCCSCC2)cc1	-	-	-	0	0	-
O=S(=O)(/C=C/c1ccccc1)N1CCN(c2cccc(Cl)c2)CC1	0	0	0	0	0	0
SMILES	UPR XBP1 act	TLR4-MyD88 BLA	CHOP UPR activ	TLR9-MyD88 block	NOD2-RIPK2 inh	CHOP inhibitor
O=C(COc1ccc(Cl)cc1Cl)Nc1c(-c2cccs2)nc2ccccn12	0	0	0	0	0	85
O=C(C#Cc1ccccc1)c1ccc([N+](=O)[O-])cc1	0	0	0	0	0	111
CCCCN1C=CC(=C2C(=O)c3ccccc3C2=O)C=C1	0	0	0	0	0	94
CC(=O)c1cccc(NC(=O)C23CC4CC(C2)CC(n2cncn2)(C4)C3)c1	0	0	0	0	0	0
O=C(NNc1cc(C(F)(F)F)nc2ccccc12)Nc1cccc(Cl)c1	0	-	0	0	0	0
CCCC(C)C(=O)Nc1nc(C)c(-c2csc(Nc3ccc(Cl)cc3)n2)s1 (centres undefined)	0	0	0	0	0	73
CNc1nnc(-c2cc3cc(Cl)ccc3oc2=O)s1	0	0	0	0	0	78
Cc1cc(Cl)ccc1OCC(=O)NCCOc1nc(N2CCCCC2)nc(N2CCOCC2)n1	0	0	0	0	0	89.2
C/C(=N\Nc1ncc(Br)cn1)c1cccc([N+](=O)[O-])c1	0	-	0	0	0	-
O=C(Nc1ccccc1N1CCCCC1)c1cnccn1	0	0	0	0	0	80
O=C1NC[C@@H](CCCCN2C[C@H](Cc3ccccc3)N(Cc3ccccc3)C(=O)C2=O)N(Cc2ccccc2)C1=O	-	-	-	-	0	-
CCCC(=O)Nc1ccc(-c2nc3cc(C)c(C)cc3o2)cc1	0	0	0	0	0	95
CC1CCN(C(=O)Cn2c(=O)n(Cc3ccc4c(c3)OCO4)c(=O)c3ccccc32)CC1	0	0	0	0	0	0
CCCCOC(=O)/C=C/c1ccc(OC(=O)OC)c(OC(=O)OC)c1	0	0	0	0	0	0
COc1cc(/C=N/NC(=O)Cn2ccc(C(F)(F)F)n2)cc(OC)c1OC	0	0	0	0	0	0
COc1ccc(Cn2c(CCC(=O)Nc3ccc(C)c(C)c3)nc3cccnc32)cc1	0	0	0	0	0	86
Cc1csc(NC(=O)C2CCCN(S(=O)(=O)c3ccc(Br)s3)C2)n1 (centres undefined)	0	0	0	0	0	70
O=S(=O)(c1cc(Cl)ccc1Cl)N1CCN(c2ccccn2)CC1	0	-	0	0	0	-
O=[N+]([O-])c1ccc(N=Nc2c(Cl)cc(O)cc2Cl)cc1	-	-	-	0	0	102
CC1CN(C(=O)COC(=O)Cc2c(F)cccc2Cl)CC(C)O1 (centres undefined)	0	-	0	0	0	-
COc1cc(/C=C(\C#N)C(=O)Nc2cccc(C(=O)O)c2)ccc1OCc1ccc(Cl)cc1	0	-	0	0	0	-
CC(=O)Nc1ccc2oc(-c3cc(F)c(F)cc3Cl)nc2c1	0	0	0	0	0	82
COc1cc(NC(=O)C(C)(C)C)c(C(=O)OCC(=O)Nc2cc(C)on2)cc1OC	-	-	-	0	0	-
CCO/C=N/Nc1nc(C(F)(F)F)nc2c1cnn2Cc1ccccc1	0	-	0	0	0	-
O=C(OCc1nnc(-c2ccccc2)o1)c1ccc2c(c1)OCCO2	0	0	0	0	0	76
CC(=O)c1cccc(-n2nnnc2SCC(=O)N2CCCC2)c1	0	0	0	0	0	0
Cc1ccc(Cc2c(C3CCCCC3)nc3cc(C)c(Br)c(C)n23)cc1	-	-	-	-	0	-
CCN1CCN(S(=O)(=O)c2cc(OCC(=O)NC3CCCCC3)c(C)cc2Cl)CC1	0	0	0	0	0	-
